ChEMBL document CHEMBL4219235, “Novel fatty acid chain modified GLP-1 derivatives with prolonged in vivo glucose-lowering ability and balanced glucoregulatory activity” (Bioorg Med Chem, 2018)

Assays:
[1] = target: Albumin (Homo sapiens, UniProt P02768); test: Binding affinity to human serum albumin after 3 hrs by LC-MS/MS analysis; set-up: concentration or dose not given beside the values
Outline: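 HSA was coupled to NHS-activated Sepharose (6–7 mg HSA/mL wet resin); an inactivated albumin-free resin served as control. Peptide (100 µg/mL in PBS) was incubated with each resin for 3 h at 25 °C. After centrifugation, unbound peptide in the supernatant was quantified by LC-MS/MS.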

[2] = target: Glucagon-like peptide 1 receptor (Homo sapiens, UniProt P43220); test: Agonist activity at recombinant human GLP1 receptor expressed in HEK293 cells assessed as cAMP accumulation by TR-FRET assay; assay type: functional, cell-based
Chain of Glucagon-like peptide 1 receptor (P43220 whole entry): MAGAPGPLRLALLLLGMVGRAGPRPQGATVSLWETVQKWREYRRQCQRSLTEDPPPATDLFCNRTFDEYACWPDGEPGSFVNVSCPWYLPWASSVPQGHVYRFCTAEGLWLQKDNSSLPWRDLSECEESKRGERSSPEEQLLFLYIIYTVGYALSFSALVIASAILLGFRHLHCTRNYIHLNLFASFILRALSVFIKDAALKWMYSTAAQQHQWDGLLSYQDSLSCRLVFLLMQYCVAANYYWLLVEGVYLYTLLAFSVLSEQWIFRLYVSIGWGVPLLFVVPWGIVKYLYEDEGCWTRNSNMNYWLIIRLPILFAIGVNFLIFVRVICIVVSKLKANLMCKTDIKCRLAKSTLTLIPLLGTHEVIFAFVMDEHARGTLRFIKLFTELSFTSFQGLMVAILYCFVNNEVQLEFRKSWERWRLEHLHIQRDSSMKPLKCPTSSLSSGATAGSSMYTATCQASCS

Chain of Albumin (P02768 whole entry): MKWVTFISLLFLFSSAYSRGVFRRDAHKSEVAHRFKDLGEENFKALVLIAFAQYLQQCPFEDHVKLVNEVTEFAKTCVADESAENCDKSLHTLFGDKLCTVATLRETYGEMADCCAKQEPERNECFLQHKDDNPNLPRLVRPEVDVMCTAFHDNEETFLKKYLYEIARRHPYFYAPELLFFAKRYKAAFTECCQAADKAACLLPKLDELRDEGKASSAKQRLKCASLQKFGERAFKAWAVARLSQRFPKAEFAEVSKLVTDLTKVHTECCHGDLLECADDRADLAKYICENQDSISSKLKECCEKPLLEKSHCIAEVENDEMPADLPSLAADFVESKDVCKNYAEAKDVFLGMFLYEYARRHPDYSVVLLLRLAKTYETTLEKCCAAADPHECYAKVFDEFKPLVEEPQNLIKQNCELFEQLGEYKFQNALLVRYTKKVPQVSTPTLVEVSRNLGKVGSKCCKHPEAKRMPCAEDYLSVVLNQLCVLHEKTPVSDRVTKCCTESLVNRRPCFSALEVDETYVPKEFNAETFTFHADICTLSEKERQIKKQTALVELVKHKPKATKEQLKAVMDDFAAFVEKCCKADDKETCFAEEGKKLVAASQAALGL

Activity [1] [%] | EC50 [2] [nM] | SMILES
37.4 | 0.0143 | CC[C@H](C)[C@H](NC(=O)[C@H](Cc1ccccc1)NC(=O)[C@H](CCC(=O)O)NC(=O)[C@H](CCCCN)NC(=O)[C@H](C)NC(=O)[C@H](C)NC(=O)[C@H](CCC(N)=O)NC(=O)CNC(=O)[C@H](CCC(=O)O)NC(=O)[C@H](CC(C)C)NC(=O)[C@H](Cc1ccc(O)cc1)NC(=O)[C@H](CO)NC(=O)[C@H](CSC1CC(=O)N(CCCCCC(=O)O)C1=O)NC(=O)[C@@H](NC(=O)[C@H](CC(=O)O)NC(=O)[C@H](CO)NC(=O)[C@@H](NC(=O)[C@H](Cc1ccccc1)NC(=O)[C@@H](NC(=O)CNC(=O)[C@H](CCC(=O)O)NC(=O)CNC(=O)[C@@H](N)Cc1cnc[nH]1)[C@@H](C)O)[C@@H](C)O)C(C)C)C(=O)N[C@@H](C)C(=O)N[C@@H](Cc1c[nH]c2ccccc12)C(=O)N[C@@H](CC(C)C)C(=O)N[C@H](C(=O)N[C@@H](CCCCN)C(=O)NCC(=O)N[C@@H](CCCNC(=N)N)C(N)=O)C(C)C (stereo partly drawn)
65.1 | 0.0263 | CC[C@H](C)[C@H](NC(=O)[C@H](Cc1ccccc1)NC(=O)[C@H](CCC(=O)O)NC(=O)[C@H](CCCCN)NC(=O)[C@H](C)NC(=O)[C@H](C)NC(=O)[C@H](CCC(N)=O)NC(=O)CNC(=O)[C@H](CCC(=O)O)NC(=O)[C@H](CC(C)C)NC(=O)[C@H](Cc1ccc(O)cc1)NC(=O)[C@H](CO)NC(=O)[C@H](CSC1CC(=O)N(CCCCCCCCCCCC(=O)O)C1=O)NC(=O)[C@@H](NC(=O)[C@H](CC(=O)O)NC(=O)[C@H](CO)NC(=O)[C@@H](NC(=O)[C@H](Cc1ccccc1)NC(=O)[C@@H](NC(=O)CNC(=O)[C@H](CCC(=O)O)NC(=O)CNC(=O)[C@@H](N)Cc1cnc[nH]1)[C@@H](C)O)[C@@H](C)O)C(C)C)C(=O)N[C@@H](C)C(=O)N[C@@H](Cc1c[nH]c2ccccc12)C(=O)N[C@@H](CC(C)C)C(=O)N[C@H](C(=O)N[C@@H](CCCCN)C(=O)NCC(=O)N[C@@H](CCCNC(=N)N)C(N)=O)C(C)C (stereo partly drawn)
34.1 | 0.0093 | CC[C@H](C)[C@H](NC(=O)[C@H](Cc1ccccc1)NC(=O)[C@H](CCC(=O)O)NC(=O)[C@H](CCCCN)NC(=O)[C@H](C)NC(=O)[C@H](C)NC(=O)[C@H](CCC(N)=O)NC(=O)CNC(=O)[C@H](CCC(=O)O)NC(=O)[C@H](CC(C)C)NC(=O)[C@H](Cc1ccc(O)cc1)NC(=O)[C@H](CO)NC(=O)[C@H](CO)NC(=O)[C@@H](NC(=O)[C@H](CC(=O)O)NC(=O)[C@H](CO)NC(=O)[C@@H](NC(=O)[C@H](Cc1ccccc1)NC(=O)[C@@H](NC(=O)CNC(=O)[C@H](CCC(=O)O)NC(=O)CNC(=O)[C@@H](N)Cc1cnc[nH]1)[C@@H](C)O)[C@@H](C)O)C(C)C)C(=O)N[C@@H](C)C(=O)N[C@@H](Cc1c[nH]c2ccccc12)C(=O)N[C@@H](CC(C)C)C(=O)N[C@H](C(=O)N[C@@H](CCCCN)C(=O)NCC(=O)N[C@@H](CCCNC(=N)N)C(=O)N[C@@H](CSC1CC(=O)N(CCCCCC(=O)O)C1=O)C(N)=O)C(C)C (stereo partly drawn)
28.5 | 0.0056 | CC[C@H](C)[C@H](NC(=O)[C@H](Cc1ccccc1)NC(=O)[C@H](CCC(=O)O)NC(=O)[C@H](CCCCN)NC(=O)[C@H](C)NC(=O)[C@H](C)NC(=O)[C@H](CCC(N)=O)NC(=O)CNC(=O)[C@H](CCC(=O)O)NC(=O)[C@H](CC(C)C)NC(=O)[C@H](Cc1ccc(O)cc1)NC(=O)[C@H](CO)NC(=O)[C@H](CSC1CC(=O)N(CCC(=O)O)C1=O)NC(=O)[C@@H](NC(=O)[C@H](CC(=O)O)NC(=O)[C@H](CO)NC(=O)[C@@H](NC(=O)[C@H](Cc1ccccc1)NC(=O)[C@@H](NC(=O)CNC(=O)[C@H](CCC(=O)O)NC(=O)CNC(=O)[C@@H](N)Cc1cnc[nH]1)[C@@H](C)O)[C@@H](C)O)C(C)C)C(=O)N[C@@H](C)C(=O)N[C@@H](Cc1c[nH]c2ccccc12)C(=O)N[C@@H](CC(C)C)C(=O)N[C@H](C(=O)N[C@@H](CCCCN)C(=O)NCC(=O)N[C@@H](CCCNC(=N)N)C(N)=O)C(C)C (stereo partly drawn)
